Converted amounts (≈) assume the structure as drawn. Like-named read-outs stand apart in the source and are kept apart here.
How the values were obtained:
HIV-1 (NL4.3 virus) [1] = conditions: 21 days bi-daily dosing at 100 mg/kg; ref Stoddart et al. [29]; cited from earlier work
[2] = test system: Huh7 cells transfected with HBV DNA; test: HBV antiviral assay in cells transfected with HBV DNA; format: cell-based; conditions: test/control value, day 3, 2 µM
Method in brief: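 Huh7 cells were transfected with HBV DNA (8 μg) in the presence of 2 μM test compound or DMSO. On day 3, de novo HBsAg in cell extracts or supernatants was quantified by ELISA in triplicate. A test/control value was calculated from these readings.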

[3] = Plasma protein binding analysis; format: in vitro ADME; conditions: human
[4] = test system: HepG2 cells stably replicating HBV; test: HBV antiviral assay in cells stably replicating HBV; format: cell-based; conditions: Hepatitis B virus, 72 h
Method in brief: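 HepG2 cells stably replicating HBV were treated with test compound at 0.1, 1 or 10 μM, with DMSO as control, for 3 days. Supernatant was then removed and cells were retreated. After a further 72 hr, HBsAg and HBeAg were measured by ELISA and HBV DNA was quantified, all in cell extracts and in triplicate.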

[5] = Solubility analysis in PBS pH 7.4; format: physicochemical; conditions: pH 7.4, aqueous buffer, kinetic from dmso stock
[6] = molecular target: HCV NS5A-cyclophilin A complex (Homo sapiens, UniProt P62937); test: biochemical
Sequence of HCV NS5A-cyclophilin A complex (P62937 whole entry, one chain of several): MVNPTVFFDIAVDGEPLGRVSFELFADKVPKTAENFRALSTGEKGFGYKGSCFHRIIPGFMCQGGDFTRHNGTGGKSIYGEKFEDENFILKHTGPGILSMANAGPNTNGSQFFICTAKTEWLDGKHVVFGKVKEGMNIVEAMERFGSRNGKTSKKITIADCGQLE

[7] = test system: HCV Huh7 Gt2a replicon (JFH-1); test: HCV replicon antiviral assay, genotype 2a; format: cell-based; conditions: Hepatitis C virus, Huh-7, 72 h, read-out: HCV Huh7 Gt2a replicon EC50
Method in brief: (§1)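 Subgenomic replicon cells were maintained at 37°C, 5% CO2 in DMEM with 10% FBS and 250 μg/ml G418. They were seeded at 5 × 10³ cells/well without G418. Next day, serial dilutions of compound in DMEM plus 5% FBS were added for 72 hr at 37°C. HCV RNA was measured by one-step TaqMan real-time RT-PCR, with ribosomal RNA as the cell-number/cytotoxicity control. EC50 was derived from both measurements.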

[8] = test system: HCV Huh7 Gt1a replicon (H77); test: HCV replicon antiviral assay, genotype 1a; format: cell-based; conditions: Hepatitis C virus, Huh-7, 72 h, read-out: HCV Huh7 Gt1a replicon EC50
Method in brief: as §1

[9] = test system: HCV Gt1b replicon in Huh 5-2 cells; test: HCV antiviral assay Huh 5-2; format: cell-based; conditions: Hepatitis C virus, Huh-5-2, 96 h, read-out: HCV Huh5.2 Gt1b replicon EC50
Method in brief: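 Huh 5-2 cells seeded at 6.5 × 10³/well in DMEM with 250 μg/ml G418 and held 24 hr at 37°C, 5% CO2. Medium then replaced by 3-fold serial dilutions of test compound in complete DMEM without G418. After 4 days at 37°C, luciferase activity read and expressed as percent of untreated controls.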

HIV-1 viral load = conditions: 14 days dosing, HIV/HCV co-infected patients; cited from earlier work
HCV Huh7 Gt1b replicon = test: HCV replicon antiviral assay, genotype 1b; format: cell-based; conditions: Hepatitis C virus, Huh-7, 72 h, read-out: HCV Huh7 Gt1b replicon EC50
Method in brief: as §1

Cytostatic assay = format: cell-based; conditions: human, Huh 5-2 cells
HIV-1 (NL4.3 virus) [10] = test: SCID-hu Thy/Liv mouse model of HIV-1 infection; format: in vivo, SCID-hu Thy/Liv mice; conditions: oral bi-daily 14 days, 50 or 100 mg/kg/day
Method in brief: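 Human fetal thymus and liver were coimplanted under the kidney capsule of male C.B-17 SCID mice aged 6–8 weeks. Implants were inoculated with NL4-3 by direct injection 18 weeks later; controls received medium. Groups of six received 50 or 100 mg/kg/day by twice-daily oral gavage from day −1 until implant collection 2 weeks post-inoculation. Implant cells were assayed for p24 (ELISA), viral RNA (bDNA) and CD3/CD4/CD8 thymocytes (flow cytometry). Results are means with SD.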

HIV-1 in CD4+ HeLa cells = test: CD4+ HeLa HIV-1 inhibitory FACS assay; format: cell-based; conditions: Human immunodeficiency virus 1, HeLa, 48 h, read-out: HIV-1 HeLa cells IC50

In the case of O=C1Nc2ccc(Cl)cc2[C@@](C#CC2CC2)(C(F)(F)F)O1 [efavirenz], the “viral RNA reductions” value (HIV-1 (NL4.3 virus) [1]) is listed as 1–4 log10.
For C/C=C/C[C@@H](C)[C@@H](O)[C@H]1C(=O)N[C@@H](CC)C(=O)N(C)[C@H](C)C(=O)N(CC)[C@@H](C(C)C)C(=O)N[C@@H](C(C)C)C(=O)N(C)[C@@H](CC(C)C)C(=O)N[C@@H](C)C(=O)N[C@H](C)C(=O)N(C)[C@@H](CC(C)C)C(=O)N(C)[C@@H](CC(C)C)C(=O)N(C)[C@@H](C(C)C)C(=O)N1C [Alisporivir], the “HBV HepG2 transfected HBsAg T/C d3 at 2uM” value [2] was 18%, the fraction unbound at 5 h, 1 µM [3] was less than 0.04 and the IC50 ([4]; read-out: HBV Huh7 stable HBV DNA IC50) was greater than 10000 nM. For the same molecule, the IC50 ([4]; read-out: HBV Huh7 stable HBeAg IC50) was greater than 10000 nM, the IC50 ([4]; read-out: HBV Huh7 stable HBsAg IC50) was greater than 10000 nM and the solubility at 4 h [5] was 15 µM (≈ 18.2 µg/mL). It also gave an IC50 [6] of 240 ± 20 nM, an EC50 [7] of 102 ± 8 nM and an EC50 [8] of 98 ± 11 nM. For the same molecule, the EC50 [9] was 96 ± 23 nM, the “mean drop in viral load” value (HIV-1 viral load) was ~ 1 log and the EC50 (HCV Huh7 Gt1b replicon) was 76 ± 5 nM. The CC50 at 3 days (Cytostatic assay) was 11200 nM, the “overt signs of toxicity” value (HIV-1 (NL4.3 virus) [10]) was “No overt signs of toxicity” and the IC50 (HIV-1 in CD4+ HeLa cells) was 1500 ± 240 nM.
In the case of Cc1ccnc2c1NC(=O)c1cccnc1N2C1CC1 [nevirapine], the “viral RNA reductions” value (HIV-1 (NL4.3 virus) [1]) is given as 1–4 log10.
In the case of COC(=O)N[C@H](C(=O)N[C@@H](Cc1ccccc1)[C@@H](O)CN(Cc1ccc(-c2ccccn2)cc1)NC(=O)[C@@H](NC(=O)OC)C(C)(C)C)C(C)(C)C [atazanavir], the “viral RNA reductions” value (HIV-1 (NL4.3 virus) [1]) is given as 1–4 log10.
In the case of Nc1nc(=O)n([C@@H]2CS[C@H](CO)O2)cc1F [emtricitabine], the “viral RNA reductions” value (HIV-1 (NL4.3 virus) [1]) is listed as 1–4 log10.
